Experiment [1] concerns FIXgla-PC/HEK293 reporter cells. Nature of the experiment: Inhibition of vitamin K3-supported VKD carboxylation. The note with it: 1 μM vitamin K3 as substrate, 24 hours. The experiment is classed as cell-based, human. In a few lines:
(§1)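 HEK293 cells stably expressing FIXgla-PC (protein C whose Gla domain is replaced by that of factor IX), grown in DMEM/F12 with 10% FBS. Vitamin K stocks are made in polyethoxylated castor oil. Cells are cultured with vitamin K for 24 h. The medium is collected and used directly in an ELISA for carboxylated FIXgla-PC, with an anti-carboxylated FIX Gla-domain mAb, HRP anti-protein C and ABTS substrate.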

For experiment [2] the test system is unchanged. In words: Inhibition of vitamin K1-supported VKD carboxylation. The note with it: 5 μM vitamin K1 as substrate, 24 hours. The experiment is classed as cell-based, human. Summed up:
as §1

Experiment [3] has as its system UBIAD1-deficient FIXgla-PC/HEK293 reporter cells. In words: VKD carboxylation of FIXgla-PC supported by K vitamins in UBIAD1-knockout cells. The experiment is classed as cell-based, human. Conditions: for support of VKD carboxylation of reporter protein: UBIAD1-deficient (knockout) FIXgla-PC/HEK293 cells. Summed up: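 Ubiad1-knockout FIXgla-PC/HEK293 reporter cells were cultured for 24 h with increasing concentrations of vitamin K1, MK-4, vitamin K3, or menaquinones with 1–4 or 7 isoprene units. K vitamin stocks were made in polyethoxylated castor oil. Carboxylated FIXgla-PC was determined by ELISA, and half-maximal stimulation concentration (EC50) came from curve fitting. Mean ± SD.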

The test system of experiment [4] is FIXgla-PC/HEK293 reporter cells. Nature of the experiment: VKD carboxylation of reporter protein FIXgla-PC supported by K vitamins. The experiment is classed as cell-based, human. Conditions: intact FIXgla-PC/HEK293 cells, 0.015 nM to 1000 nM, 24 hours. In a few lines:
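Intact FIXgla-PC/HEK293 cells (stable reporter: protein C with factor IX Gla domain) were grown in DMEM/F12 with 10% FBS. They were incubated for 24 h with vitamin K1, MK-4, vitamin K3 or MK-1/2/3/4/7 at 0.015 nM to 1000 nM, from stocks in polyethoxylated castor oil. Carboxylated reporter was measured by ELISA (anti-carboxylated FIXgla capture, HRP anti-protein C, ABTS).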

Another experiment concerns kidneys. Conditions: kidneys of atorvastatin-treated mice; cited from earlier work.
In a further experiment the target is T1, UBIAD1 (Homo sapiens, UniProt Q9Y5Z9).
T1 sequence (Q9Y5Z9 1-338): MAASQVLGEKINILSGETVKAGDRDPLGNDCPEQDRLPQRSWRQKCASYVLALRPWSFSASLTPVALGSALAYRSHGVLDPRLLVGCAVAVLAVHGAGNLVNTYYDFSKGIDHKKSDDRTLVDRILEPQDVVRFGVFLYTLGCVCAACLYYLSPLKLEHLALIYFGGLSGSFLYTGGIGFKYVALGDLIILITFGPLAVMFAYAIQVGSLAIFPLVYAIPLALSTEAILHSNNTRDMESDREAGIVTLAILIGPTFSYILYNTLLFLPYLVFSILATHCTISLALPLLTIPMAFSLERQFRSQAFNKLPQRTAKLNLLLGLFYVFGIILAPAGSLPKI
Nature of the experiment: UBIAD1 activity with exogenous isoprenyl pyrophosphates in statin-blocked cells. It counts as cell-based. The note with it: 1 μM vitamin K3, 10 μM atorvastatin or simvastatin, 20 μM GPP, FPP or GGPP. Summed up: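 FIXgla-PC/HEK293 reporter cells were pre-incubated for 12 h with 10 μM atorvastatin or simvastatin to block endogenous isoprenyl pyrophosphate. Medium then contained 1 μM vitamin K3, statin (10 μM) and 20 μM GPP, FPP or GGPP as side-chain substrate. Carboxylated FIXgla-PC was quantified by ELISA and normalized to GGPP (100%). Mean ± SD, n=3 independent experiments.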

A further experiment deals with mutant zebrafish. Conditions: L65Q mutant zebrafish; cited from earlier work.
A further experiment addresses T2, UBIAD1 K181A (Homo sapiens, UniProt Q9Y5Z9, K181A).
T2 sequence (Q9Y5Z9 1-338 K181A): T1 sequence (Q9Y5Z9 1-338) with K181A
In words: GGPP recognition by UBIAD1 variant. The experiment is classed as cell-based. Conditions: 1 μM vitamin K3, statin-blocked mevalonate pathway. Summed up:
(§2)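 Ubiad1-knockout FIXgla-PC/HEK293 cells were transiently transfected with wild-type or mutant UBIAD1. At 24 h they were pre-treated with 10 μM atorvastatin for 3 h. They were then given 1 μM vitamin K3, 10 μM atorvastatin and increasing GGPP for 24 h. Carboxylated FIXgla-PC was read by ELISA, and GGPP EC50 came from a curve fit. Mean ± SD.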

In a further experiment the target is T3, UBIAD1 G186R (Homo sapiens, UniProt Q9Y5Z9, G186R).
T3 sequence (Q9Y5Z9 1-338 G186R): T1 sequence (Q9Y5Z9 1-338) with G186R
Nature of the experiment: GGPP recognition by UBIAD1 variant. The experiment is classed as cell-based. The note with it: 1 μM vitamin K3, statin-blocked mevalonate pathway. In a few lines: as §2

Changes are numbered by the printed parent chain.

Regarding `CCC(C)(C)C(=O)O[C@H]1C[C@@H](C)C=C2C=C[C@H](C)[C@H](CC[C@@H]3C[C@@H](O)CC(=O)O3)[C@H]21` [simvastatin], the “inhibition of VKD carboxylation” value in experiment [1] was “dose-response inhibition of VKD carboxylation”. In [2], the “effect on vitamin K1-supported carboxylation” value is recorded as “do not affect vitamin K1-supported carboxylation”.
With `CC(C)=CCC/C(C)=C/CC/C(C)=C/CC/C(C)=C/CC/C(C)=C/CC/C(C)=C/CC/C(C)=C/CC1=C(C)C(=O)c2ccccc2C1=O` [MK-7], the “carboxylation efficiency relative to MK-4” value in experiment [3] (MK-7 higher than MK-4) is given as “about 3 fold”. The EC50 in [3] (read-out: EC50 (half-maximal stimulation concentration) of K vitamins for VKD carboxylation, UBIAD1-deficient FIXgla-PC/HEK293 cells) is 2.3 nM. Besides, the “support of VKD carboxylation of reporter protein” value (“support … of reporter protein” below) in experiment [4] is reported as “efficiently support VKD carboxylation”.
In the case of `CC(C)c1c(C(=O)Nc2ccccc2)c(-c2ccccc2)c(-c2ccc(F)cc2)n1CC[C@@H](O)C[C@@H](O)CC(=O)O` [atorvastatin], the “inhibition of VKD carboxylation” value in experiment [1] is given as “dose-response inhibition of VKD carboxylation”. In addition, the “effect on vitamin K1-supported carboxylation” value in experiment [2] was “do not affect vitamin K1-supported carboxylation”. Besides, the “reduction of MK-4 production” value in the experiment on kidneys is reported as ~ 45%.
As to `CC(C)=CCC/C(C)=C/COP(=O)(O)OP(=O)(O)O` [GPP, geranyl pyrophosphate], the “support of VKD carboxylation as side chain source” value (shortened to “support … as side chain source”) on UBIAD1 was “support VKD carboxylation”.
For `CC1=C(C/C=C(\C)CCC[C@H](C)CCC[C@H](C)CCCC(C)C)C(=O)c2ccccc2C1=O` [vitamin K1, phylloquinone], the “support … of reporter protein” value in experiment [3] was “efficiently support VKD carboxylation”. Moreover, the “rescue of the vascular phenotype” value in the experiment on mutant zebrafish is listed as 6%.
Regarding `CC(C)=CCC/C(C)=C/CC/C(C)=C/CC/C(C)=C/COP(=O)(O)OP(=O)(O)O` [GGPP, geranylgeranyl pyrophosphate], the “increase of EC50 value of GGPP vs wild-type” value at UBIAD1 K181A and at UBIAD1 G186R was 5 fold in each case. In addition, the “support … as side chain source” value on UBIAD1 is “support VKD carboxylation”.
Regarding `CC(C)=CCC/C(C)=C/CC/C(C)=C/COP(=O)(O)OP(=O)(O)O` [FPP, farnesyl pyrophosphate], on UBIAD1, the “support … as side chain source” value is listed as “support VKD carboxylation”.
Regarding `CC(C)=CCC1=C(C)C(=O)c2ccccc2C1=O` [MK-1], the “support … of reporter protein” value in experiment [3] was “unable to support VKD carboxylation”.
Take `CC(C)=CCC/C(C)=C/CC/C(C)=C/CC/C(C)=C/CC1=C(C)C(=O)c2ccccc2C1=O` [MK-4, menaquinone-4]: the “support … of reporter protein” value in experiment [3] and in experiment [4] was “efficiently support VKD carboxylation” throughout. Besides, in the experiment with mutant zebrafish, the “rescue of the vascular phenotype” value was 58%.

The values above are taken from publication PMC9064899 (The FEBS journal, 2021).
